In PMC6931074 (Journal of Pharmaceutical Analysis, 2018):
Where two headings read alike, the source gives them in different places.

Columns and labels:
[1] = Influence of irradiation; type: physicochemical; conditions: solution under indirect daylight at room temperature, after 15 min
How it was run: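 A 150 μg/mL test compound solution was exposed to daylight at 25 °C, alongside a light-shielded control. Content was measured by C18 RP-HPLC using acetonitrile–phosphate buffer (35:65, pH 6.5) at 1 mL/min, 30 °C, with UV detection at 396 nm.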

[2] = Influence of oxidation; type: physicochemical; conditions: H2O2 3%, 10% and 30%
How it was run: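 Test compound solutions (150 μg/mL) containing 3%, 10% or 30% H₂O₂ were incubated at 25 °C. Samples taken at 0, 2, 5, 10, 20 and 30 min were ice-quenched, diluted tenfold with methanol, filtered (0.22 µm) and quantified by isocratic C18 RP-HPLC (UV 396 nm). Rate constants were derived from plots of ln(Ct/C0) against time.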

[3] = cited from earlier work
[4] = type: physicochemical
How it was run: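 Test compound stock (0.75 mg/mL in N,N-dimethylformamide) was diluted to 150 μg/mL in phosphate buffers (pH 1.85–10.97, set at 25 °C). Solutions in glass tubes were held in a thermostat bath at 25, 37, 60, 80 or 100 °C. Aliquots were taken at 0–24 h, ice-quenched, diluted tenfold in methanol, filtered (0.22 µm) and run by C18 RP-HPLC (UV 396 nm). Half-life = ln2/k; activation parameters came from Arrhenius relationship.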

SMILES: CC(/C=C1\SC(=S)N(CC(=O)O)C1=O)=C\c1ccccc1 [epalrestat, 5-[(1Z,2E)− 2-methyl-3-phenylpropenylidene]-4-oxo-2-thioxo-3-thiazolidie acetic acid]
- content of epalrestat relative to that protected from light [1]: a third
- stability under oxidation conditions [2]: extremely unstable
- behaviour of epalrestat powder on exposure to light [3]: gradually fades in color and decomposes on exposure to light
- pH of maximum stability ([4]; 25 °C, pH 1.85 to 10.97): ~10.97
- half-life at 150 μg/mL ([4]; aqueous phosphate buffer, pH 1.85, half-time (t1/2), pH 1.85, 25 °C): 43.3 h
- half-life at 150 μg/mL ([4]; aqueous phosphate buffer, pH 1.85, half-time (t1/2), pH 1.85, 37 °C): 33.6 h
- half-life at 150 μg/mL ([4]; aqueous phosphate buffer, pH 1.85, half-time (t1/2), pH 1.85, 60 °C): 29.6 h
- half-life at 150 μg/mL ([4]; aqueous phosphate buffer, pH 1.85, half-time (t1/2), pH 1.85, 80 °C): 24.6 h
- half-life at 150 μg/mL ([4]; aqueous phosphate buffer, pH 1.85, half-time (t1/2), pH 1.85, 100 °C): 10.6 h
- half-life at 150 μg/mL ([4]; aqueous phosphate buffer, pH 3.13, half-time (t1/2), pH 3.13, 25 °C): 43.6 h
- half-life at 150 μg/mL ([4]; aqueous phosphate buffer, pH 3.13, half-time (t1/2), pH 3.13, 37 °C): 35.7 h
- half-life at 150 μg/mL ([4]; aqueous phosphate buffer, pH 3.13, half-time (t1/2), pH 3.13, 60 °C): 33.6 h
- half-life at 150 μg/mL ([4]; aqueous phosphate buffer, pH 3.13, half-time (t1/2), pH 3.13, 80 °C): 23.3 h
- half-life at 150 μg/mL ([4]; aqueous phosphate buffer, pH 3.13, half-time (t1/2), pH 3.13, 100 °C): 11.1 h
- half-life at 150 μg/mL ([4]; aqueous phosphate buffer, pH 5, half-time (t1/2), pH 5.00, 25 °C): 116 h
- half-life at 150 μg/mL ([4]; aqueous phosphate buffer, pH 5, half-time (t1/2), pH 5.00, 37 °C): 60.3 h
- half-life at 150 μg/mL ([4]; aqueous phosphate buffer, pH 5, half-time (t1/2), pH 5.00, 60 °C): 36.3 h
- half-life at 150 μg/mL ([4]; aqueous phosphate buffer, pH 5, half-time (t1/2), pH 5.00, 80 °C): 22.9 h
- half-life at 150 μg/mL ([4]; aqueous phosphate buffer, pH 5, half-time (t1/2), pH 5.00, 100 °C): 9.67 h
- △H^‡ (enthalpy of activation) ([4]; pH 1.85): 2.806 kcal/mol
- △S^‡ (entropy of activation) ([4]; pH 1.85): −647.95 J/K/mol
- Rate constant (k) ([4]; pH 1.85, 25 °C): 0.0160 h⁻¹
- Rate constant (k) ([4]; pH 1.85, 37 °C): 0.0206 h⁻¹
- Rate constant (k) ([4]; pH 1.85, 60 °C): 0.0234 h⁻¹
- Rate constant (k) ([4]; pH 1.85, 80 °C): 0.0282 h⁻¹
- Rate constant (k) ([4]; pH 1.85, 100 °C): 0.0655 h⁻¹
- Ea (activation energy) ([4]; pH 1.85, Arrhenius plot 25–100 °C): 3.468 kcal/mol
- △H^‡ (enthalpy of activation) ([4]; pH 3.13): 2.885 kcal/mol
- △S^‡ (entropy of activation) ([4]; pH 3.13): −646.94 J/K/mol
- Rate constant (k) ([4]; pH 3.13, 25 °C): 0.0159 h⁻¹
- Rate constant (k) ([4]; pH 3.13, 37 °C): 0.0194 h⁻¹
- Rate constant (k) ([4]; pH 3.13, 60 °C): 0.0206 h⁻¹
- Rate constant (k) ([4]; pH 3.13, 80 °C): 0.0297 h⁻¹
- Rate constant (k) ([4]; pH 3.13, 100 °C): 0.0627 h⁻¹
- Ea (activation energy) ([4]; pH 3.13, Arrhenius plot 25–100 °C): 3.549 kcal/mol
- △H^‡ (enthalpy of activation) ([4]; pH 5.00): 6.03 kcal/mol
- △S^‡ (entropy of activation) ([4]; pH 5.00): −607.24 J/K/mol
- Rate constant (k) ([4]; pH 5.00, 25 °C): 0.0060 h⁻¹
- Rate constant (k) ([4]; pH 5.00, 37 °C): 0.0115 h⁻¹
- Rate constant (k) ([4]; pH 5.00, 60 °C): 0.0191 h⁻¹
- Rate constant (k) ([4]; pH 5.00, 80 °C): 0.0302 h⁻¹
- Rate constant (k) ([4]; pH 5.00, 100 °C): 0.0717 h⁻¹
- Ea (activation energy) ([4]; pH 5.00, Arrhenius plot 25–100 °C): 6.692 kcal/mol
- △H^‡ (enthalpy of activation) ([4]; pH 7.10): 6.217 kcal/mol
- △S^‡ (entropy of activation) ([4]; pH 7.10): −604.87 J/K/mol
- Rate constant (k) ([4]; pH 7.10, 25 °C): 0.0043 h⁻¹
- Rate constant (k) ([4]; pH 7.10, 37 °C): 0.0153 h⁻¹
- Rate constant (k) ([4]; pH 7.10, 60 °C): 0.0195 h⁻¹
- Rate constant (k) ([4]; pH 7.10, 80 °C): 0.0280 h⁻¹
- Rate constant (k) ([4]; pH 7.10, 100 °C): 0.0695 h⁻¹
- Ea (activation energy) ([4]; pH 7.10, Arrhenius plot 25–100 °C): 6.879 kcal/mol
- △H^‡ (enthalpy of activation) ([4]; pH 9.08): 7.012 kcal/mol
- △S^‡ (entropy of activation) ([4]; pH 9.08): −594.83 J/K/mol
- Rate constant (k) ([4]; pH 9.08, 25 °C): 0.0033 h⁻¹
- Rate constant (k) ([4]; pH 9.08, 37 °C): 0.0122 h⁻¹
- Rate constant (k) ([4]; pH 9.08, 60 °C): 0.0194 h⁻¹
- Rate constant (k) ([4]; pH 9.08, 80 °C): 0.0264 h⁻¹
- Rate constant (k) ([4]; pH 9.08, 100 °C): 0.0690 h⁻¹
- Ea (activation energy) ([4]; pH 9.08, Arrhenius plot 25–100 °C): 7.674 kcal/mol
- △H^‡ (enthalpy of activation) ([4]; pH 10.97): 10.38 kcal/mol
- △S^‡ (entropy of activation) ([4]; pH 10.97): −552.37 J/K/mol
- Rate constant (k) ([4]; pH 10.97, 25 °C): 0.0016 h⁻¹
- shelf-life (t0.9) ([4]; pH 10.97, 25 °C): 65.88
- Rate constant (k) ([4]; pH 10.97, 37 °C): 0.0036 h⁻¹
- shelf-life (t0.9) ([4]; pH 10.97, 37 °C): 29.28
- Rate constant (k) ([4]; pH 10.97, 60 °C): 0.0140 h⁻¹
- shelf-life (t0.9) ([4]; pH 10.97, 60 °C): 7.53
- Rate constant (k) ([4]; pH 10.97, 80 °C): 0.0267 h⁻¹
- shelf-life (t0.9) ([4]; pH 10.97, 80 °C): 3.95
- Rate constant (k) ([4]; pH 10.97, 100 °C): 0.0724 h⁻¹
- shelf-life (t0.9) ([4]; pH 10.97, 100 °C): 1.46
- Ea (activation energy) ([4]; pH 10.97, Arrhenius plot 25–100 °C): 11.04 kcal/mol
- half-life at 150 μg/mL ([4]; phosphate buffer, pH 7.1, half-time (t1/2), pH 7.10, 25 °C): 161 h
- half-life at 150 μg/mL ([4]; phosphate buffer, pH 7.1, half-time (t1/2), pH 7.10, 37 °C): 45.3 h
- half-life at 150 μg/mL ([4]; phosphate buffer, pH 7.1, half-time (t1/2), pH 7.10, 60 °C): 35.5 h
- half-life at 150 μg/mL ([4]; phosphate buffer, pH 7.1, half-time (t1/2), pH 7.10, 80 °C): 24.8 h
- half-life at 150 μg/mL ([4]; phosphate buffer, pH 7.1, half-time (t1/2), pH 7.10, 100 °C): 9.97 h
- half-life at 150 μg/mL ([4]; phosphate buffer, pH 9.08, half-time (t1/2), pH 9.08, 25 °C): 210 h
- half-life at 150 μg/mL ([4]; phosphate buffer, pH 9.08, half-time (t1/2), pH 9.08, 37 °C): 56.8 h
- half-life at 150 μg/mL ([4]; phosphate buffer, pH 9.08, half-time (t1/2), pH 9.08, 60 °C): 35.7 h
- half-life at 150 μg/mL ([4]; phosphate buffer, pH 9.08, half-time (t1/2), pH 9.08, 80 °C): 26.2 h
- half-life at 150 μg/mL ([4]; phosphate buffer, pH 9.08, half-time (t1/2), pH 9.08, 100 °C): 10 h
- half-life at 150 μg/mL ([4]; phosphate buffer, pH 10.97, half-time (t1/2), pH 10.97, 25 °C): 433 h
- half-life at 150 μg/mL ([4]; phosphate buffer, pH 10.97, half-time (t1/2), pH 10.97, 37 °C): 192 h
- half-life at 150 μg/mL ([4]; phosphate buffer, pH 10.97, half-time (t1/2), pH 10.97, 60 °C): 49.5 h
- half-life at 150 μg/mL ([4]; phosphate buffer, pH 10.97, half-time (t1/2), pH 10.97, 80 °C): 26 h
- half-life at 150 μg/mL ([4]; phosphate buffer, pH 10.97, half-time (t1/2), pH 10.97, 100 °C): 9.57 h
- reaction order of degradation ([4]; plot of ln(Ct/C0) against time, all degradation conditions): first-order
